Assay results gathered from unrelated publications.
Protocols differ between the studies behind these lines.
BTK: Tyrosine-protein kinase BTK (BTK, Homo sapiens, UniProt Q06187)

C1=C/COCc2cc(ccc2OCCN2CCCC2)Nc2nccc(n2)-c2cccc(c2)COC/1 gave a remaining signal of 100% (BTK; cell-free assay; 0.1 µM).
Cc1nc(Nc2ncc(C(=O)Nc3c(C)cccc3Cl)s2)cc(N2CC[C@H](N)C2)n1 has an inhibition of 65% (BTK; enzyme activity; inhibitor; mobility shift; 1 nM).
With CN1CCN(C(=O)c2ccc(NC(=O)Nc3ccc(N(C)c4ccnc(Nc5ccc(CS(C)(=O)=O)cc5)n4)cc3)cc2)CC1 the remaining binding was 50% (BTK; binding; competition with immobilised ligand; 1 µM).
For C#Cc1cnc(Nc2ccnc(CO)c2)nc1Nc1ccccc1S(C)(=O)=NC#N (stereo not shown), the remaining signal was 41% (BTK; cell-free assay; 1 µM).
The remaining binding of CCCCC(=O)Nc1ccc(-c2ccc3ncn(CCC)c(=O)c3c2)cn1 is reported as 89% (BTK; binding; competition with immobilised ligand; 0.5 µM).
With COc1ccc2oc(-c3ccc4nc(N)oc4c3)c/c(=N\c3ccccc3NC(=O)CCN)c2c1 the remaining signal was 99% (Tyrosine-protein kinase BTK (BTK, Homo sapiens, UniProt Q06187, R28H); cell-free assay; 1 µM).
Cc1nc(Nc2ncc(C(=O)Nc3c(C)cccc3Cl)s2)cc(N2CCC(O)CC2)n1 gave an inhibition of 77% (BTK; enzyme activity; inhibitor; mobility shift; 1 nM).
CO[C@@H]1[C@H](N(C)C(=O)c2ccccc2)C[C@H]2O[C@]1(C)n1c3ccccc3c3c4c(c5c6ccccc6n2c5c31)C(=O)NC4 gave an inhibition of 0% (BTK; enzyme activity; inhibitor; 1 µM).
[2H]c1cc(C)c(NC(=O)c2cnc(Nc3cc(N4CC[C@@H](O)C4)nc(C)n3)s2)c(Cl)c1 gave an inhibition of 73% (BTK; enzyme activity; inhibitor; mobility shift; 1 nM).
C=CC(=O)Nc1cccc(Oc2nc(Nc3ccc(N4CCN(C)CC4)cc3)nc3ccoc23)c1 has a kinact/KI of 219000 M⁻¹ s⁻¹ (Tyrosine-protein kinase BTK, non-phosphorylated (BTK, Homo sapiens, UniProt Q06187); cell-free assay; TR-FRET).
The remaining binding of N#Cc1ccc(NC(=O)Nc2ccccc2)cc1 is reported as 89% (BTK; cell-free assay; competition with immobilised ligand; 25 µM).
The remaining binding of COc1ccc2[nH]c3c4[nH]c5ccc(OC)cc5c4c4c(c3c2c1)C(=O)NC4=O is reported as 74% (BTK; binding; competition with immobilised ligand; 1 µM).
For CC#CC(=O)N1CCC[C@H]1c1nc(-c2ccc(C(=O)Nc3ccccn3)cc2)c2c(N)nccn12, the inhibition was 100% (BTK; enzyme activity; inhibitor; 1 µM).
